Assay results published in ChEMBL document CHEMBL1148403, “Platinum(IV) complex with adamantylamine as nonleaving amine group: synthesis, characterization, and in vitro antitumor activity against a panel of cisplatin-resistant cancer cell lines” (J Med Chem, 2004).

How the values were obtained:
HCT-116 = assay: Cytotoxicity against colon cancer HCT116 tumor cell lines; assay type: functional, cell-based, Homo sapiens
A-427 = assay: Cytotoxicity against lung carcinoma A427 tumor cell lines; assay type: functional, cell-based, Homo sapiens
COR-L23 = assay: Cytotoxicity against lung carcinoma COR-L23/CTR tumor cell lines; assay type: functional, cell-based, Homo sapiens
ML-2 = assay: Cytotoxicity against acute myelogenous leukemia ML-2 tumor cell lines; assay type: functional, cell-based, Homo sapiens
HT-29 [1] = assay: Cytotoxicity against colon cancer HT-29 tumor cell lines; assay type: functional, cell-based, Homo sapiens
A2780 [2] = assay: Cytotoxicity against ovarian carcinoma A2780/cis90 tumor cell lines; assay type: functional, cell-based, Homo sapiens
HT-29 [3] = assay: Cytotoxicity against colon cancer HT29N tumor cell lines; assay type: functional, cell-based, Homo sapiens
B16 = assay: Cytotoxicity against mouse melanoma B16 tumor cell lines; assay type: functional, cell-based
A2780 [4] = assay: Cytotoxicity against ovarian carcinoma A2780 tumor cell lines; assay type: functional, cell-based, Homo sapiens
Summary of the method: (§1)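 Cisplatin-sensitive A2780 cells and the A2780/cis resistant subline were exposed continuously for graded times (24, 48 and 72 h). IC50 was determined at each exposure time. The resistant subline had been derived by gradual cisplatin treatment.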

MCF7 = assay: Cytotoxicity against breast carcinoma MCF-7 tumor cell lines; assay type: functional, cell-based, Homo sapiens
HBL-100 = assay: Cytotoxicity against breast carcinoma HBL100 tumor cell lines; assay type: functional, cell-based, Homo sapiens
KG-1 = assay: Cytotoxicity against chronic myelogenous leukemia KG-1 tumor cell lines; assay type: functional, cell-based, Homo sapiens
A2780 [5] = assay: Cytotoxicity against ovarian carcinoma A2780/cis tumor cell lines; assay type: functional, cell-based, Homo sapiens; summary of the method: as §1
K562 = assay: Cytotoxicity against chronic myelogenous leukemia K562 tumor cell lines; assay type: functional, cell-based, Homo sapiens

CISPLATIN showed an IC50 (HCT-116) greater than 80 µM, an IC50 (A-427) of 63 µM and an IC50 (COR-L23) greater than 80 µM. It also gave an IC50 (ML-2) greater than 80 µM, an IC50 (HT-29 [1]) of 50 µM and an IC50 (A2780 [2]) greater than 80 µM. It also gave an IC50 (HT-29 [3]) greater than 80 µM, an IC50 (B16) greater than 80 µM and an IC50 (A2780 [4]) of 4 µM. The IC50 (MCF7) was 71 µM, the IC50 (HBL-100) was 63 µM and the IC50 (KG-1) was 48 µM. For the same sequence, the IC50 (A2780 [5]) was 40 µM and the IC50 (K562) was greater than 80 µM.
